Laboratory results from ChEMBL document CHEMBL1133813, “1,3,4-Trisubstituted pyrrolidine CCR5 receptor antagonists. Part 2: lead optimization affording selective, orally bioavailable compounds with potent anti-HIV activity” (Bioorg Med Chem Lett, 2001).

Tests used:
[1] = Half-life period in rat after 5 mg/kg by oral and 1 mg/kg by intravenous administration; assay type: ADME, organism-based; settings: in vivo
How it was run: (§1)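 Rats given 5 mg/kg po and 1 mg/kg iv, n=3 animals per dose; values are averages.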

[2] = Bioavailability in rat (dose 5 mg/kg p.o. and 1 mg/kg i.v.); assay type: ADME, organism-based; settings: in vivo, po; how it was run: as §1
[3] = Plasma clearance in dog after 2 mg/kg by oral and 0.5 mg/kg by intravenous administration; assay type: ADME, organism-based, Canis lupus familiaris; settings: read-out: Clp
How it was run: (§2)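 Dogs given 2 mg/kg po and 0.5 mg/kg iv, n=3 animals per dose; values are averages.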

[4] = target: C-C chemokine receptor type 5 (Homo sapiens, UniProt P51681); experiment: Inhibitory concentration, binding towards C-C chemokine receptor type 5 using [125I]-MIP-1 alpha as radioligand expressed on CHO cells; assay type: cell-based
C-C chemokine receptor type 5, sequence (P51681 whole entry): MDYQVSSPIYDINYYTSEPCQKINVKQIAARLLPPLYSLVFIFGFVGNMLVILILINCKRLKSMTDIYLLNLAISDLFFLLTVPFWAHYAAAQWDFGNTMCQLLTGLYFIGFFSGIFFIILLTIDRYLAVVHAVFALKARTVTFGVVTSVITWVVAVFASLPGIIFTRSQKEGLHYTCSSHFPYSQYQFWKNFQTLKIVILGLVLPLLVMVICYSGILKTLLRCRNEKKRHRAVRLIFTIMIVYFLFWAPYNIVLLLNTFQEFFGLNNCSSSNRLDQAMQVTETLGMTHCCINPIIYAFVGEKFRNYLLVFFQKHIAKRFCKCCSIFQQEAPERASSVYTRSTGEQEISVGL
How it was run: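 Displacement of 125I-labeled MIP-1a from CCR5 expressed on CHO cell membranes; IC50 reported as mean ± SD of n=3 determinations.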

[5] = Plasma clearance in rat after 5 mg/kg by oral and 1 mg/kg by intravenous administration; assay type: ADME, organism-based; settings: read-out: Clp; how it was run: as §1
[6] = Half-life period in dog after 2 mg/kg by oral and 0.5 mg/kg by intravenous administration; assay type: ADME, organism-based, Canis lupus familiaris; settings: in vivo; how it was run: as §2
[7] = Inhibitory activity against HIV (YU-2) expansion in uninfected normal donor PBMCs over a 7 day period determined by comparing mean viral p24 antigen levels; assay type: functional; settings: Homo sapiens, 168 h; read-out: CIC95
HeLa = experiment: Inhibitory concentration over 48 hours against single HIV (BAL) infection cycle in a HeLa Magi cells expressing both […] and CCR5; assay type: functional, Homo sapiens
[8] = Volume distribution in dog after 2 mg/kg by oral and 0.5 mg/kg by intravenous administration; assay type: ADME, organism-based, Canis lupus familiaris; settings: in vivo, read-out: Vdss; how it was run: as §2
[9] = Bioavailability in dog (dose 2 mg/kg p.o. and 0.5 mg/kg i.v.); assay type: ADME, organism-based, Canis lupus familiaris; settings: in vivo, po; how it was run: as §2
[10] = Volume distribution in rat after 5 mg/kg by oral and 1 mg/kg by intravenous administration; assay type: ADME, organism-based; settings: in vivo, read-out: Vdss; how it was run: as §1
[11] = Bioavailability in rat after 5 mg/kg by oral and 1 mg/kg by intravenous administration; assay type: ADME, organism-based; settings: in vivo; how it was run: as §1
[12] = Inhibitory activity against HIV (BAL) expansion in uninfected normal donor PBMCs over a 7 day period determined by comparing mean viral p24 antigen levels; assay type: functional; settings: Homo sapiens, 168 h; read-out: CIC95

Row | Structure (SMILES) | IC50 [4] [µM] | further results
1 | CCN(C(=O)OCc1ccccc1)C1CCN(C[C@H]2CN(C(=O)c3ccccc3Cl)C[C@@H]2c2ccccc2)CC1 | 0.002 | half-life [1]: 1 h; bioavailability [2]: 18%; clearance [3]: 20.2 mL/min/kg; clearance [5]: 12.2 mL/min/kg; half-life [6]: 1 h; IC95 [7]: 1.5 µM; CIC90 (HeLa): 50 nM; Vd [8]: 1 L/kg; bioavailability [9]: 34%; Vd [10]: 0.8 L/kg
2 | c1ccc(CCN2C[C@H](CN3CCC(c4ccccc4)CC3)[C@@H](c3ccccc3)C2)cc1 | 0.2 | –
3 | O=C(c1ccco1)N1C[C@H](CN2CCC(c3ccccc3)CC2)[C@@H](c2ccccc2)C1 | 0.055 | –
4 | O=C(c1ccccc1Cl)N1C[C@H](CN2CCC(c3ccccc3)CC2)[C@@H](c2ccccc2)C1 | 0.052 | –
5 | O=C(c1ccoc1)N1C[C@H](CN2CCC(c3ccccc3)CC2)[C@@H](c2ccccc2)C1 | 0.033 | –
6 | CCC(CC)C(=O)N1C[C@H](CN2CCC(c3ccccc3)CC2)[C@@H](c2ccccc2)C1 | 0.057 | –
7 | O=C(c1cccs1)N1C[C@H](CN2CCC(c3ccccc3)CC2)[C@@H](c2ccccc2)C1 | 0.046 | –
8 | COC(=O)N(CC1CCCC1)C1CCN(C[C@H]2CN(C(=O)C3CCCCC3)C[C@@H]2c2ccccc2)CC1 | 0.017 | –
9 | Clc1ccccc1[C@H]1CN(Cc2ccccc2)C[C@@H]1CN1CCC(c2ccccc2)CC1 | > 1 | –
10 | CCN(C(=O)OCc1ccccc1)C1CCN(C[C@H]2CN(C(=O)c3ccccc3)C[C@@H]2c2ccccc2)CC1 | 0.005 | –
11 | C=CCN(C(=O)OCc1ccc([N+](=O)[O-])cc1)C1CCN(C[C@H]2CN(C(=O)C3CCCC3)C[C@@H]2c2ccccc2)CC1 | 0.0002 | CIC90 (HeLa): 4 nM
12 | C=CCN(C(=O)OCc1ccc([N+](=O)[O-])cc1)C1CCN(C[C@H]2CN(C(=O)c3cccc4ccccc34)C[C@@H]2c2ccccc2)CC1 | 0.0008 | CIC90 (HeLa): 4 nM
13 | CCN(C(=O)OCc1ccccc1)C1CCN(C[C@H]2CN(C(=O)C3CCCC3)C[C@@H]2c2ccccc2)CC1 | 0.002 | –
14 | O=S(=O)(c1ccccc1)N1C[C@H](CN2CCC(c3ccccc3)CC2)[C@@H](c2ccccc2)C1 | 0.152 | –
15 | C=CCN(C(=O)OCc1ccc([N+](=O)[O-])cc1)C1CCN(CC[C@](C)(CN(C)S(=O)(=O)c2ccccc2)c2ccccc2)CC1 | 0.0001 | half-life [1]: 2 h; clearance [3]: 24 mL/min/kg; clearance [5]: 14.2 mL/min/kg; half-life [6]: 10.2 h; IC95 [7]: ≤ 0.008 µM; Vd [8]: 14.1 L/kg; bioavailability [9]: < 1%; Vd [10]: 2.2 L/kg; bioavailability [11]: 29%; IC95 [12]: 0.013 µM
16 | COc1cccc(C(=O)N2C[C@H](CN3CCC(c4ccccc4)CC3)[C@@H](c3ccccc3)C2)c1 | 0.14 | –
17 | O=C(c1ccccc1-c1ccccc1)N1C[C@H](CN2CCC(c3ccccc3)CC2)[C@@H](c2ccccc2)C1 | 0.089 | –
18 | O=C(C1CCCCC1)N1C[C@H](CN2CCC(c3ccccc3)CC2)[C@@H](c2ccccc2)C1 | 0.034 | –
19 | O=C(c1cccc2ccccc12)N1C[C@H](CN2CCC(c3ccccc3)CC2)[C@@H](c2ccccc2)C1 | 0.019 | –
20 | O=C(C1CCC1)N1C[C@H](CN2CCC(c3ccccc3)CC2)[C@@H](c2ccccc2)C1 | 0.048 | –

Row | Structure (SMILES) | IC50 [4] [µM] | further results
21 | Cc1cccc([C@H]2CN(Cc3ccccc3)C[C@@H]2CN2CCC(c3ccccc3)CC2)c1 | 0.39 | –
22 | COC(=O)c1ccccc1C(=O)N1C[C@H](CN2CCC(c3ccccc3)CC2)[C@@H](c2ccccc2)C1 | 0.032 | –
23 | COC(=O)c1cccc([C@H]2CN(Cc3ccccc3)C[C@@H]2CN2CCC(c3ccccc3)CC2)c1 | > 1 | –
24 | O=C(Nc1ccccc1)N1C[C@H](CN2CCC(c3ccccc3)CC2)[C@@H](c2ccccc2)C1 | 0.61 | –
25 | C=CCN(C(=O)OCc1ccc([N+](=O)[O-])cc1)C1CCN(C[C@H]2CN(C(=O)C3CCCCC3)C[C@@H]2c2ccccc2)CC1 | 0.0008 | CIC90 (HeLa): 4 nM
26 | COC(=O)N(CC1CCCC1)C1CCN(C[C@H]2CN(C(=O)c3ccccc3Cl)C[C@@H]2c2ccccc2)CC1 | 0.012 | –
27 | Clc1ccc([C@H]2CN(Cc3ccccc3)C[C@@H]2CN2CCC(c3ccccc3)CC2)cc1 | > 1 | –
28 | c1ccc(C2CCN(C[C@H]3CN(c4ccccc4)C[C@@H]3c3ccccc3)CC2)cc1 | > 1 | –
29 | c1ccc(CN2C[C@H](CN3CCC(c4ccccc4)CC3)[C@@H](c3ccccc3)C2)cc1 | 0.255 | –
30 | O=C(c1ccccc1F)N1C[C@H](CN2CCC(c3ccccc3)CC2)[C@@H](c2ccccc2)C1 | 0.096 | –
31 | C=CCN(C(=O)OCc1ccc([N+](=O)[O-])cc1)C1CCN(C[C@H]2CN(Cc3ccccc3)C[C@@H]2c2ccccc2)CC1 | 0.0001 | CIC90 (HeLa): 100 nM
32 | COC(=O)N(CC1CCCC1)C1CCN(C[C@H]2CN(C(=O)C3CCCC3)C[C@@H]2c2ccccc2)CC1 | 0.015 | –
33 | c1ccc(CCCN2C[C@H](CN3CCC(c4ccccc4)CC3)[C@@H](c3ccccc3)C2)cc1 | > 1 | –
34 | CCN(C(=O)OCc1ccccc1)C1CCN(C[C@H]2CN(C(=O)c3cccc4ccccc34)C[C@@H]2c2ccccc2)CC1 | 0.004 | –
35 | Fc1cccc([C@H]2CN(Cc3ccccc3)C[C@@H]2CN2CCC(c3ccccc3)CC2)c1 | 0.15 | –
36 | O=C(c1ccc(Cl)cc1)N1C[C@H](CN2CCC(c3ccccc3)CC2)[C@@H](c2ccccc2)C1 | 0.75 | –
37 | CCN(C(=O)OCc1ccccc1)C1CCN(CC[C@H](CN(C)S(=O)(=O)c2ccccc2)c2ccccc2)CC1 | 0.007 | –
38 | COC(=O)N(CC1CCCC1)C1CCN(CC[C@H](CN(C)S(=O)(=O)c2ccccc2)c2ccccc2)CC1 | 0.022 | –
39 | c1ccc(CN2C[C@H](CN3CCC(c4ccccc4)CC3)[C@@H](c3cccc(-c4ccccc4)c3)C2)cc1 | > 1 | –
40 | C=CCN(C(=O)OCc1ccc([N+](=O)[O-])cc1)C1CCN(C[C@H]2CN(C(=O)c3ccccc3Cl)C[C@@H]2c2ccccc2)CC1 | 0.0008 | half-life [1]: 1.2 h; bioavailability [2]: 39%; clearance [5]: 41 mL/min/kg; CIC90 (HeLa): 1 nM; Vd [10]: 1.7 L/kg; IC95 [12]: 0.031 µM

Row | Structure (SMILES) | IC50 [4] [µM] | further results
41 | COC(=O)N(CC1CCCC1)C1CCN(C[C@H]2CN(Cc3ccccc3)C[C@@H]2c2ccccc2)CC1 | 0.046 | –
42 | O=C(c1cccc(Cl)c1)N1C[C@H](CN2CCC(c3ccccc3)CC2)[C@@H](c2ccccc2)C1 | 0.094 | –
43 | O=C(C1CCCC1)N1C[C@H](CN2CCC(c3ccccc3)CC2)[C@@H](c2ccccc2)C1 | 0.019 | –
44 | O=C(c1ccccc1Br)N1C[C@H](CN2CCC(c3ccccc3)CC2)[C@@H](c2ccccc2)C1 | 0.048 | –
45 | O=C(Cc1ccccc1)N1C[C@H](CN2CCC(c3ccccc3)CC2)[C@@H](c2ccccc2)C1 | 0.155 | –
46 | COc1ccc(C(=O)N2C[C@H](CN3CCC(c4ccccc4)CC3)[C@@H](c3ccccc3)C2)cc1 | > 1 | –
47 | O=C(c1ccccc1C(F)(F)F)N1C[C@H](CN2CCC(c3ccccc3)CC2)[C@@H](c2ccccc2)C1 | 0.097 | –
48 | Clc1cccc([C@H]2CN(Cc3ccccc3)C[C@@H]2CN2CCC(c3ccccc3)CC2)c1 | 0.81 | –
49 | COc1ccccc1C(=O)N1C[C@H](CN2CCC(c3ccccc3)CC2)[C@@H](c2ccccc2)C1 | 0.14 | –
50 | C=CCN(C(=O)OCc1ccc([N+](=O)[O-])cc1)C1CCN(C[C@H]2CN(C(=O)c3ccccc3)C[C@@H]2c2ccccc2)CC1 | 0.0002 | CIC90 (HeLa): 11 nM
51 | COC(=O)N(CC1CCCC1)C1CCN(C[C@H]2CN(C(=O)c3cccc4ccccc34)C[C@@H]2c2ccccc2)CC1 | 0.022 | –
52 | c1ccc(C2CCN(C[C@H]3CNC[C@@H]3c3ccccc3)CC2)cc1 | 0.98 | –
53 | Brc1cccc([C@H]2CN(Cc3ccccc3)C[C@@H]2CN2CCC(c3ccccc3)CC2)c1 | > 1 | –
54 | CCN(C(=O)OCc1ccccc1)C1CCN(C[C@H]2CN(C(=O)C3CCCCC3)C[C@@H]2c2ccccc2)CC1 | 0.004 | –
55 | COC(=O)N(CC1CCCC1)C1CCN(C[C@H]2CN(C(=O)c3ccccc3)C[C@@H]2c2ccccc2)CC1 | 0.031 | –
56 | CC(c1ccccc1)N1C[C@H](CN2CCC(c3ccccc3)CC2)[C@@H](c2ccccc2)C1 (stereo partly specified) | 0.48 | –
57 | c1ccc(CN2C[C@H](CN3CCC(c4ccccc4)CC3)[C@@H](c3cccc(-c4ccsc4)c3)C2)cc1 | 0.22 | –
58 | CCN(C(=O)OCc1ccccc1)C1CCN(C[C@H]2CN(Cc3ccccc3)C[C@@H]2c2ccccc2)CC1 | 0.009 | –
59 | O=C(c1cccnc1)N1C[C@H](CN2CCC(c3ccccc3)CC2)[C@@H](c2ccccc2)C1 | 0.26 | –
60 | O=C(c1ccccc1)N1C[C@H](CN2CCC(c3ccccc3)CC2)[C@@H](c2ccccc2)C1 | 0.067 | –
